# Like-named read-outs stand apart in the source and are kept apart here.
# What was measured:
# [1] = cited from earlier work; for t1/2: mean ± SD
# [2] = test system: healthy subjects; settings: cited from earlier work
# [3] = test system: healthy subjects; assay: Multiple ascending dose; type: in vivo, human
# [4] = test system: healthy subjects; settings: febuxostat multiple 80 mg once-daily doses after a high-fat meal; cited from earlier work
# [5] = test system: CYP isoenzymes; settings: incubated with CYP isoenzymes; preclinical, no reference given; cited from earlier work
# [6] = test system: SUA; settings: in vivo study; ref data on file at LG Life Sciences; cited from earlier work
# [7] = test system: dog; settings: preclinical studies, no reference given; cited from earlier work
# [8] = test system: XO enzyme; settings: in vitro; ref data on file at LG Life Sciences; cited from earlier work
# [9] = test system: liver microsome; settings: in vitro liver microsome study; preclinical, no reference given; cited from earlier work
# [10] = target: XO (Homo sapiens, UniProt P47989); assay: PK/PD relationship, Emax model; type: in vivo
# XO, sequence (P47989 whole entry): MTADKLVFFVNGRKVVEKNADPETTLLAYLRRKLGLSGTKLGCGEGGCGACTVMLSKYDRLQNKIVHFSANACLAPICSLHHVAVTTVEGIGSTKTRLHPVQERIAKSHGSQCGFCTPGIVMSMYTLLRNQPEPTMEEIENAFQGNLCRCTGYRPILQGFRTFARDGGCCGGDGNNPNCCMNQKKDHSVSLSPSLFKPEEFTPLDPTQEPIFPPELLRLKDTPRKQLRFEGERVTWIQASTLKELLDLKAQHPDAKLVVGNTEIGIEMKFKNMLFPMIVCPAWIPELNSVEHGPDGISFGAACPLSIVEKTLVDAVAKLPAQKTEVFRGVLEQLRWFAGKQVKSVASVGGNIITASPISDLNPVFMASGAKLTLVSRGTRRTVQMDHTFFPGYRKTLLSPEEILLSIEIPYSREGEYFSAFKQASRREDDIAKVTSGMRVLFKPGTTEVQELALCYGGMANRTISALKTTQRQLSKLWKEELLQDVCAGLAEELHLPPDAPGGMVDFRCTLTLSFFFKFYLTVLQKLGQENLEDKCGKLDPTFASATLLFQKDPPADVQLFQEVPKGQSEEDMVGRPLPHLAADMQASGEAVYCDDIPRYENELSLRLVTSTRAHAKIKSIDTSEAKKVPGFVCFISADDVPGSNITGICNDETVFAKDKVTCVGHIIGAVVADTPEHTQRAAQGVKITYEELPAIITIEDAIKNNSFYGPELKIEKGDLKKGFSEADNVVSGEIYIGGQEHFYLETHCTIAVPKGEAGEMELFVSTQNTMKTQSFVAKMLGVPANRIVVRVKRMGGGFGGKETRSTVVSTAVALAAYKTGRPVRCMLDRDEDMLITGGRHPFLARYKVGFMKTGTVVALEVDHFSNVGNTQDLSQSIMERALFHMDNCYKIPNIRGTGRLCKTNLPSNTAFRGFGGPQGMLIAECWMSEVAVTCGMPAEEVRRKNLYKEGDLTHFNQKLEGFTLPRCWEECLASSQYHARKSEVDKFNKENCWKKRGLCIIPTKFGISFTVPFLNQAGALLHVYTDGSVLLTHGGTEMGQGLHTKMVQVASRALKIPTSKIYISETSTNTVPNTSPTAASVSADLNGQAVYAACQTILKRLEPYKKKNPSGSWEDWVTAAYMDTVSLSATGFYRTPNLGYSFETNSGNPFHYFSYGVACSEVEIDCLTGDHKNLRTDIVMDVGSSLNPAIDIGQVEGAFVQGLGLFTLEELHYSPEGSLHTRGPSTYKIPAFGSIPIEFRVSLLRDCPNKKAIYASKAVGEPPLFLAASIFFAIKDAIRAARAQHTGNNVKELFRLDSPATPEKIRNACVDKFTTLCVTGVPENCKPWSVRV
# [11] = SAD study incl. food effect: pharmacokinetics of LC350189 in plasma and urine; type: in vivo, human
# [12] = test system: rat; settings: preclinical studies, no reference given; cited from earlier work
# [13] = test system: healthy subjects; assay: Safety and tolerability evaluation; type: in vivo, human
# Outline: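 The single-dose part covered 10–600 mg; the multiple-dose part gave 100–800 mg orally once daily for 7 days after an overnight fast, with 8 active subjects per dose group. Adverse events came from a questionnaire or spontaneous reports. Renal toxicity was assessed with a NGAL test.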
# [14] = test system: healthy subjects; assay: Single ascending dose; type: in vivo, human; settings: for Change in Cmean,24 of serum uric acid from baseline: Day 1, mean (SD), n=8
# Outline: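 Healthy volunteers got a single oral dose on day 1, fasted, with placebo on day -1 for baseline and standardized meals. Serial blood was taken on days -1 and 1; aliquots were stored at -70°C. Serum uric acid, xanthine and hypoxanthine were measured by a validated assay. Cmean,24 = noncompartmental AUC0–24/24, as % change from baseline. Urinary Ae = urine volume × concentration.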
# [15] = 200 mg, fed (high-fat diet) vs fasting
smiles,measurement,setting,value
"Cc1nc(-c2ccc(OCC(C)C)c(C#N)c2)sc1C(=O)O [Febuxostat, febuxostat]",t1/2,[1]; febuxostat 40 mg,10.3 ± 7.4 h
same,t1/2,[1]; febuxostat 70 mg,12.5 ± 7.7 h
same,Tmax,[1]; febuxostat,~ 1 hour
same,"Maximum percentage decrease from baseline in Cmean,24",[2]; febuxostat 40 mg dose group,~ 40%
same,"Maximum percentage decrease from baseline in Cmean,24",[2]; febuxostat 90 mg dose group,60%
same,"Inhibition of the enzyme (XO), Emax",[2]; febuxostat,81.4%
same,"Allergic reaction, subjects",[2]; previous febuxostat multiple-dose study,six out of 118 subjects
same,"Maximum percentage decrease from baseline in Cmean,24 for SUA",[3]; febuxostat group (80 mg once daily for 7 days),58.8%
same,Change by food in the percentage decrease in SUA concentration,[4],no clinically significant change
same,Change of AUC by food,[4],slight decrease
CC(C)n1cc(C#N)c2cc(-n3cc(C(=O)O)cn3)ccc21 [LC350189],Metabolic stability,[5],metabolically stable
same,Reduction of SUA,[6],sufficiently reduced SUA
same,Dose up to which no significant toxicity was found,[7],200 mg/kg
same,Inhibition of XO enzyme activity,[8],comparable to febuxostat
same,Metabolic stability,[9],metabolically stable
same,"Emax (maximum percentage decrease in Cmean,24 of SUA)","[10]; Emax model, day 7, MAD, 95% CI 94.8%–105.4%",100.1%
same,Inhibition of XO activity,"[10]; multiple doses at 100 mg, AUC at steady state close to EAUC50",~50%
same,Emax,[10]; read-out: Inhibition of XO based on the Emax model,~100%
same,"Change in Cmean,24 of serum uric acid from baseline","[3]; MAD 800 mg once daily for 7 days, fasted, Day 7, mean (SD), n=6",−91.2%
same,Amount of uric acid excreted in the urine relative to baseline,[3]; after multiple administrations,one-third to one-tenth of the baseline level
same,"Maximum percentage decrease from baseline in Cmean,24 for SUA",[3]; after multiple administrations of LC350189,91.2%
same,"Increase of Cmean,24 of xanthine","[3]; after multiple administrations, day 7",three-to eight-fold
same,Geometric mean ratio (90% CI) of AUClast with and without food,[11]; 200 mg single dose,0.973 (0.837–1.131)
same,"Geometric mean ratio (90% CI) of Cmax, fed vs fasting",[11]; 200 mg single dose,0.624 (0.485–0.802)
same,Decrease of Cmax by food,[11]; [15],38%
same,Delay of absorption by food,[11]; [15],~ 2 hours
same,Time up to which plasma concentrations were detected,"[11]; SAD low-dose groups (10 mg, 25 mg, 50 mg), LLOQ 5 ng/mL",up to 48 hours
same,half-life,"[11]; male, human, plasma, oral, t1/2, overall, approximate",~10 h
same,Dose up to which no significant toxicity was found,[12],12.5 mg/kg
same,Allergic reaction,[13]; SAD and MAD,no allergic reaction
same,Renal toxicity according to the NGAL test,[13]; SAD and MAD,no signals of renal toxicity
same,Tolerability,"[13]; single and multiple oral administrations, dose range 10–800 mg",well tolerated
same,"Change in Cmean,24 of serum uric acid from baseline","[14]; SAD single oral 200 mg, fasting",−22.9%
same,"Change in Cmean,24 of serum uric acid from baseline","[14]; SAD single oral 600 mg, fasted",−31.7%
same,"Increase of Cmean,24 of xanthine",[14]; after a single dose,two- to seven-fold

# From PMC4560520 (Drug Design, Development and Therapy, 2015)
